One may read the IC50 as the concentration that inhibits the measured activity by half.

Activity calls are given as the source filed them. No cut-off for these calls is given here.

In data set [1] the test system is SH-SY5Y. The data set is described as follows: Cytotoxicity against human SH-SY5Y cells assessed as cell viability at 10 uM after 24 hrs by MTT assay (reference value: […] +/- 11.7 %). As to conditions: read-out: Activity. In kind it is functional. (In general: Tetrazolium assays rely on reduction of a dye to a coloured formazan, in cell work by metabolically active cells.)

Data set [2] concerns SH-SY5Y. As to the kind of experiment: Cytotoxicity against human SH-SY5Y cells assessed as reduction in cell viability at 1 to 10 uM after 24 hrs by neutral red uptake assay. The data set is classed as functional, cell-based. The essentials:
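SH-SY5Y cells grown to confluence over 3 days and exposed 24 h to compound at 1 and 10 μM in serum-free medium, with a 0.1% DMSO vehicle control. Neutral red 50 μg/mL added for 2 h at 37 °C. Dye extracted with ethanol/water (1:1) containing 5% acetic acid and read at 540 nm. Uptake expressed as % of control.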

Data set [3] deals with SH-SY5Y. The data set is described as follows: Cytotoxicity against human SH-SY5Y cells assessed as reduction in cell viability at 1 uM after 24 hrs by MTT assay. The data set is classed as functional, cell-based.
For data set [4], the target named is T1, Amine oxidase [flavin-containing] B (Homo sapiens, UniProt P27338).
T1 sequence (P27338 whole entry): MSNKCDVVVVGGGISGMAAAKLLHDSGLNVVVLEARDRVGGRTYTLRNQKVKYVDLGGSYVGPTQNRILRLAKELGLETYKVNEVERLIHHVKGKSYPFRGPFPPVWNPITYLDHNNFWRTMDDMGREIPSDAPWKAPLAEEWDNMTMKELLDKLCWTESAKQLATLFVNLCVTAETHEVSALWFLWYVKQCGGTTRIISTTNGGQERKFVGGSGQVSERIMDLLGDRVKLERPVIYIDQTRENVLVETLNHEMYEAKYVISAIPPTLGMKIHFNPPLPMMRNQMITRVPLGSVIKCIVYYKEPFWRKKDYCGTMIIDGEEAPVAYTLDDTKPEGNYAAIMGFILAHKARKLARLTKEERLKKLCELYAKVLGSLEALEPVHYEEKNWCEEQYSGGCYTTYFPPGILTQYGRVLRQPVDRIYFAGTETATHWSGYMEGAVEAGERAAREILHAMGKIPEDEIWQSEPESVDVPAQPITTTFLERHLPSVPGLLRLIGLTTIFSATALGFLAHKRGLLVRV
As to the kind of experiment: biochemical. The data set is classed as cell-based, BTI-TN-5B1-4.

In data set [5] the target is T2, Amine oxidase [flavin-containing] A (Homo sapiens, UniProt P21397).
T2 sequence (P21397 whole entry): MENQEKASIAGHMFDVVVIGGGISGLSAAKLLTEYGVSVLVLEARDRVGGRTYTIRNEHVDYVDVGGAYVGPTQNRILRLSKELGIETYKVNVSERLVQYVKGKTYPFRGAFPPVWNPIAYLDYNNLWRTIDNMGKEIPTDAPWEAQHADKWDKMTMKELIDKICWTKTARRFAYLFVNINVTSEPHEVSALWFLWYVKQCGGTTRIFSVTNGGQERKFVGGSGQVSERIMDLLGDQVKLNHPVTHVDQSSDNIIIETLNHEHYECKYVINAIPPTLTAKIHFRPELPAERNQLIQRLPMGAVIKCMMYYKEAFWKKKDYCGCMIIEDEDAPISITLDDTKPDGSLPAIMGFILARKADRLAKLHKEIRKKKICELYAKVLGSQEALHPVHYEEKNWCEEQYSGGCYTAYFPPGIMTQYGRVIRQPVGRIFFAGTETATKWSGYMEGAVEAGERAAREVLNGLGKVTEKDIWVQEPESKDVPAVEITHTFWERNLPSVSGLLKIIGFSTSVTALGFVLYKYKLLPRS
As to the kind of experiment: Inhibition of human microsomal MAO-A expressed in recombinant baculovirus infected insect BTI-TN-5B1-4 cells assessed as reduction in H2O2 production using p-tyramine as substrate after 15 mins by fluorescence assay.

Data set [6] addresses T2, Amine oxidase [flavin-containing] A. The data set is described as follows: Inhibition of human microsomal MAO-A expressed in recombinant baculovirus infected insect BTI-TN-5B1-4 cells assessed as reduction in H2O2 production at 100 uM using p-tyramine as substrate after 15 mins by fluorescence assay.
Data set [7] deals with T1, Amine oxidase [flavin-containing] B. As to the kind of experiment: Reversible inhibition of human microsomal MAO-B expressed in recombinant baculovirus infected insect BTI-TN-5B1-4 cells assessed as increase in residual enzyme activity at 40 nM after 60 mins. The note with it: bti-tn-5b1-4, 1 h, 0.04 µM.
The target of data set [8] is T2, Amine oxidase [flavin-containing] A. The data set is described as follows: Inhibition of human microsomal MAO-A expressed in recombinant baculovirus infected insect BTI-TN-5B1-4 cells assessed as reduction in H2O2 production at 10 uM using p-tyramine as substrate after 15 mins by fluorescence assay.
The species named for another data set is Homo sapiens. As to the kind of experiment: Selectivity index, ratio of IC50 for human microsomal MAO-A expressed in recombinant baculovirus infected insect BTI-TN-5B1-4 cells to IC50 for human microsomal MAO-B expressed in recombinant baculovirus infected insect BTI-TN-5B1-4 cells.
For data set [9], the system named is SH-SY5Y. As to the kind of experiment: Cytotoxicity against human SH-SY5Y cells assessed as cell viability at 1 uM after 24 hrs by MTT assay (reference value: […] +/- 11.7 %). The data set is classed as functional. The note with it: read-out: Activity.

Take `Cc1ccc(NC(=O)c2coc3ccccc3c2=O)cc1C`: in the data set with SH-SY5Y [1], the viability at 10 µM came to 74.5%. Moreover, the result in the data set on SH-SY5Y [2] and in the data set with SH-SY5Y [3] was inactive.

Take `O=C(Nc1ccc(Cl)c(Cl)c1)c1coc2ccccc2c1=O`: the IC50 result in data set [4] (bti-tn-5b1-4) and in data set [5] was “Nd(Insoluble)” each time.

Take `C[C@H](NCc1ccc(OCc2cccc(F)c2)cc1)C(N)=O` [SAFINAMIDE]: in [6], the INH entry was “Not Active”. The “inhibition (INH)” value in data set [7] is “Active”.

On to `O=C(Nc1cc(Cl)c(Cl)c(Cl)c1)c1coc2ccccc2c1=O`, for which the IC50 entry in [4] (bti-tn-5b1-4) and in data set [5] was “Nd(Insoluble)” throughout.

With `O=C(Nc1ccc(S)cc1)c1coc2ccccc2c1=O`, the 50% inhibitory concentration (IC50) result in data set [4] (bti-tn-5b1-4) and in data set [5] was “Nd(Insoluble)” each time.

Take `O=C(Nc1ccc(O)cc1)c1coc2ccccc2c1=O`: the 50% inhibitory concentration (IC50) in data set [4] (read-out: IC50) came out at 1380 nM. In addition, the INH result in data set [8] was “Not Active”. For the same compound, in the data set listed under Homo sapiens, the Ratio IC50 is over 7.2.

In the case of `O=C(Nc1cccc(Cl)c1)c1coc2ccccc2c1=O`, the viability at 10 µM in the data set with SH-SY5Y [1] amounted to 43.7%. In addition, the viability at 1 µM in the data set with SH-SY5Y [9] came out at 64.3%. Moreover, in the data set on SH-SY5Y [2], the result was inactive.
